Consider one molecule from ChEMBL document CHEMBL1125894, “Dual-action cephalosporins: cephalosporin 3'-quaternary ammonium quinolones” (1991).

Converted amounts (≈) assume the structure as drawn.

The test system of test [1] is Enterobacter cloacae. In words: In vitro antibacterial activity against Enterobacter cloacae 5699. The class given is functional. The procedure, abridged:
(§1)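 Serial 2-fold dilutions in the NCCLS broth microdilution method for aerobic nonfastidious organisms, with an 18-h incubation. The value is reported as the minimum inhibitory concentration (MIC).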

In test [2] the test system is Escherichia coli. Kind of test: In vitro antibacterial activity against Escherichia coli 257. In kind it is functional. The procedure, abridged:
as §1

Test [3] has as its system Klebsiella pneumoniae. In words: In vitro antibacterial activity against Klebsiella pneumoniae A. The class given is functional. The method, boiled down: as §1
Test [4] deals with Escherichia coli. In words: Antibacterial activity against Escherichia coli DC-O. In kind it is functional. The method, boiled down: as §1
Test [5] relates to Citrobacter freundii. Kind of test: In vivo activity in murine against Citrobacter freundii BS#16 infection after sc administration. The class given is functional. The procedure, abridged:
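CD1 Swiss albino mice (18–20 g) infected intraperitoneally with 0.5 mL diluted bacterial culture suspension. Single subcutaneous treatment within 5 min, 1.0 mL at dorsal base of neck, serial dilutions spanning 0.05–250 mg/kg. Six mice per treatment and control group. ED50 (50% protective dose) derived by Reed and Muench method.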

Test [6] has as its target T1, Peptidoglycan D,D-transpeptidase MrdA (Escherichia coli K-12) (UniProt P0AD65).
T1 sequence (whole entry): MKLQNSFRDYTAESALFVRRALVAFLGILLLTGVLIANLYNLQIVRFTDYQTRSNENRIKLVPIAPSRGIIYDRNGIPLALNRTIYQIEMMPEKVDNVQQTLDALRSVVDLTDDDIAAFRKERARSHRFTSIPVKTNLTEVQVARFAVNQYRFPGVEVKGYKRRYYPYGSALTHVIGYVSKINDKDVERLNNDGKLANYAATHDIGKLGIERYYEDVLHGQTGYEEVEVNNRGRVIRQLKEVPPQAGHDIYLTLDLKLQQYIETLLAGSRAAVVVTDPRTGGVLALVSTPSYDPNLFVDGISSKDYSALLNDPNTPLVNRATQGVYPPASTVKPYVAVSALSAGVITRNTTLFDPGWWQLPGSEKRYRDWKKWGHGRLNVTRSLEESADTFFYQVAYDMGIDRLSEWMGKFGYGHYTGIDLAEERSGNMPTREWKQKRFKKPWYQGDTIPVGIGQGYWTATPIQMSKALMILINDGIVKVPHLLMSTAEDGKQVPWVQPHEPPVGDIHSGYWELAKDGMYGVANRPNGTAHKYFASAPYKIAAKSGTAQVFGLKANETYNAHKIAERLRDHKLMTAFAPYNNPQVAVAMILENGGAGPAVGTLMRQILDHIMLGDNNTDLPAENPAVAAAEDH
Kind of test: Concentration required for 90% inhibition against 66 kDa penicillin-binding protein 2 binding using [14C]-Pen G as the radioligand. The method, boiled down: (§2)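 Solubilized membranes from sonicated E. coli DC-0 were used. PBP binding was measured as inhibition of [14C]penicillin G binding to each PBP.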

Test [7] concerns Staphylococcus aureus. In words: In vitro antibacterial activity against Staphylococcus aureus Smith(MS). The class given is functional. The method, boiled down: (§3)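 Staphylococci were tested by the standard agar dilution procedure using serial 2-fold dilutions of agent. The value is reported as the MIC.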
Test [8] has as its system Staphylococcus aureus. In words: In vitro antibacterial activity against Staphylococcus aureus 95(MR). The class given is functional. The procedure, abridged: as §3
Test [9] concerns Pseudomonas aeruginosa. In words: In vitro antibacterial activity against Pseudomonas aeruginosa 5712. The class given is functional. The method, boiled down: as §1
The subject of test [10] is Enterobacter cloacae. In words: In vitro antibacterial activity against Enterobacter cloacae P99. In kind it is functional. The procedure, abridged: as §1
In test [11] the test system is Citrobacter freundii. In words: In vitro antibacterial activity against Citrobacter freundii BS 16. In kind it is functional. The procedure, abridged: as §1
Test [12] has as its system Enterobacter cloacae. In words: In vivo activity in murine against Enterobacter cloacae 5699 infection after sc administration. The class given is functional. The procedure, abridged: (§4)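 Mouse protection test in CD1 Swiss albino mice (18–20 g). Mice were infected intraperitoneally with 0.5 mL of a diluted bacterial suspension, then treated within 5 min with one 1.0 mL subcutaneous dose at the dorsal base of the neck. Doses ranged from 0.05 to 250 mg/kg, with six mice per group. ED50 was calculated by the Reed–Muench method.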

Test [13] relates to Streptococcus pyogenes. In words: In vitro antibacterial activity against Streptococcus pyogenes 4. In kind it is functional. The method, boiled down: (§5)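 Broth macrodilution with serial 2-fold dilutions in cation-supplemented Mueller-Hinton broth containing 10% goat serum. The value is reported as the MIC.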
Test [14] has as its system Escherichia coli. In words: Concentration required for 90% inhibition against 60 kDa penicillin-binding protein 3 binding using [14C]-Pen G as the radioligand. The method, boiled down: as §2
Test [15] concerns Klebsiella pneumoniae. In words: In vivo activity in murine against Klebsiella pneumoniae A infection after sc administration. The class given is functional. The method, boiled down: as §4
The test system of test [16] is Escherichia coli. Kind of test: In vivo activity in murine against Escherichia coli 257 infection after sc administration. In kind it is functional. To be noted: Escherichia coli, sc; read-out: ED50. The method, boiled down: as §4
The subject of test [17] is Staphylococcus aureus. In words: In vivo activity in murine against Staphylococcus aureus Smith (MS) infection after sc administration. The class given is functional. The procedure, abridged: as §4
In a further test the test system is Streptococcus pneumoniae. Kind of test: In vitro antibacterial activity against Streptococcus pneumoniae 6301. In kind it is functional. The method, boiled down: as §5
For test [18], the system named is Pseudomonas aeruginosa. Kind of test: In vivo activity in murine against Pseudomonas aeruginosa 5712 infection after sc administration. The following applies: Pseudomonas aeruginosa, sc; read-out: ED50. In kind it is functional. The method, boiled down: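 Mouse protection test in CD1 Swiss albino mice (18–20 g) infected intraperitoneally with 0.5 mL of diluted P. aeruginosa suspension. Mice received 1.0 mL subcutaneously at the neck base within 5 min of infection and a second treatment 3 h after infection. Doses ranged from 0.05 to 250 mg/kg, with six mice per group. ED50 was calculated by the Reed–Muench method.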

Test [19] has as its target T2, Penicillin-binding protein 1A (Escherichia coli K-12) (UniProt P02918).
T2 sequence (whole entry): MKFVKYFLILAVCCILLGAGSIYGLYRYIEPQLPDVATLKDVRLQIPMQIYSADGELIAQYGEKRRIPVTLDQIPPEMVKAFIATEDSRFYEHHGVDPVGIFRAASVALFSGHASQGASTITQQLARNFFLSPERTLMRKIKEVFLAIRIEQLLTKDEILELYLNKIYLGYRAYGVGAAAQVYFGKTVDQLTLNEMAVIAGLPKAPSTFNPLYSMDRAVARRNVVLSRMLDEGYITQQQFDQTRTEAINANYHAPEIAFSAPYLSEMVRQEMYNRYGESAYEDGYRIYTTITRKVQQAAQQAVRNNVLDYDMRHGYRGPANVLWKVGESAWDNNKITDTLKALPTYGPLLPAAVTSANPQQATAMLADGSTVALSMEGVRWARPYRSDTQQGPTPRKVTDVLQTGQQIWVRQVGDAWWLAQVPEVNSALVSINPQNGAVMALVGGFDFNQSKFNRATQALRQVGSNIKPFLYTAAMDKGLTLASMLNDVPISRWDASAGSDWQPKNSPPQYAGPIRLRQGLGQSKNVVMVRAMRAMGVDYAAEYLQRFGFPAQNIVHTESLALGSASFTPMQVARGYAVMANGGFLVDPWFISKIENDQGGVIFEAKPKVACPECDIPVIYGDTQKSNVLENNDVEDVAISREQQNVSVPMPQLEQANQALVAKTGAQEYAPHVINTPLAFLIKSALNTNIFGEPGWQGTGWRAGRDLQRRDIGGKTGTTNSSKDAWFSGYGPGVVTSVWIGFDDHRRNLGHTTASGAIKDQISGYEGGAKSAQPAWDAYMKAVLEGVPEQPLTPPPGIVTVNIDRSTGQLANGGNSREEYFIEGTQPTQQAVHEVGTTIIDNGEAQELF
In words: Concentration required for 90% inhibition against 90 kDa penicillin-binding protein 1a binding using [14C]-Pen G as the radioligand. The procedure, abridged:
as §2

Test [20] concerns Streptococcus pyogenes. Kind of test: In vivo activity in murine against Streptococcus pyogenes 4 infection after sc administration. In kind it is functional. The method, boiled down:
as §4

With `CC(C)(O/N=C(\C(=O)N[C@@H]1C(=O)N2C(C(=O)[O-])=C(C[N+]3(C)CCN(c4c(F)cc5c(=O)c(C(=O)O)cn(CCF)c5c4F)CC3)CS[C@H]12)c1csc(N)n1)C(=O)O`, the MIC against Enterobacter cloacae [1] was 0.25 µg/mL (≈ 0.299 µM); in the test on Escherichia coli [2] it was 0.25 µg/mL (≈ 0.299 µM); in the test on Klebsiella pneumoniae [3], 0.25 µg/mL (≈ 0.299 µM); in the test on Escherichia coli [4] it was 0.2 µg/mL (≈ 0.239 µM); in the test with Staphylococcus aureus [7], 16 µg/mL (≈ 19.1 µM); in the test on Staphylococcus aureus [8], 8 µg/mL (≈ 9.56 µM). Further, the minimal inhibitory concentration (MIC) in the test on Pseudomonas aeruginosa [9] amounted to 16 µg/mL (≈ 19.1 µM); against Enterobacter cloacae [10], 1 µg/mL (≈ 1.19 µM); against Citrobacter freundii [11] it was 2 µg/mL (≈ 2.39 µM); with Streptococcus pyogenes [13] it was 0.5 µg/mL (≈ 0.597 µM); with Streptococcus pneumoniae, 0.5 µg/mL (≈ 0.597 µM). In addition, the median effective dose (ED50) was 9 mg/kg in the test with Citrobacter freundii [5]; less than 5 mg/kg in the test with Enterobacter cloacae [12]; 3 mg/kg in the test on Klebsiella pneumoniae [15]; 0.28 mg/kg in the test with Escherichia coli [16]; 2.6 mg/kg in the test on Staphylococcus aureus [17]; more than 250 mg/kg with Pseudomonas aeruginosa [18]. The molecule further yielded an ED50 in the test with Streptococcus pyogenes [20] of 54 mg/kg. For the same molecule, the results for the Concentration (in [6]; with Escherichia coli [14]; in test [19]) were 100 µg/mL, 0.1 µg/mL and 2 µg/mL, respectively.
